Measurements published in PubChem BioAssay.
Active and inactive are the calls of the source.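 How the source made its calls, unless noted: active means inhibition at or above 50% at 10 µM; inactive means inhibition below 50%.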

Tests used:
[1] = inhibitors of TNFa-induced NFkB p65 translocation, primary screen, imaging, HUVEC, MLSMR starter and 10KST1 sets (AID 438;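 active means inhibition above 20% together with a positive visual image hit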;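 further: compound added about 3h40 before a 20 min TNFalpha stimulation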;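 on inhibition: signal is the nuclear over cytoplasmic p65 intensity ratio per well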); conditions: HUVEC TNFa-induced p65 nuclear translocation; cell count: measured here: nuclei count (cytotoxicity indicator), at 2.08 µM; inhibition: at 2 µM, stronger effect = higher value, 0% TNFa-plus-vehicle, 100% no-TNFa wells
[2] = reduction of polyQ htt aggregates in cells – imaging, exon1htt(103Q)mCFP cells, high-content imaging, primary screen (AID 483;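 active means visual image review flags a hit and inhibition of aggregation exceeds 20%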;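 further: compound exposure lasted 3 days before fixation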;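 on nuclei count: percent of the per-plate median nuclei count of sample wells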); conditions: exon1htt(103Q)mCFP cell line, aggregate imaging, at 2 µM; inhibition of aggregation: stronger effect = higher value; nuclei count: measured here: cell count, toxicity
[3] = endothelial E-selectin expression blockers – imaging, HUVEC, immunofluorescence, MLSMR starter and 10KST1 sets, primary screen (AID 487;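 active means visually confirmed hit in the image check and inhibition above 20%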;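 on inhibition: signal is fraction of cell area covered by stained E-selectin grains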;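 on nuclei count: 100% = median nuclei count of all wells on the same plate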); conditions: HUVEC TNFalpha-induced E-selectin immunofluorescence imaging, at 2 µM; inhibition: stronger effect = higher value; nuclei count: measured here: cell number, toxicity
[4] = molecular target: Voltage-gated potassium channel subunit beta-2 (Rattus norvegicus) (UniProt P62483); test: inhibitors of rat Kvbeta2 reductase activity – biochemical, NADPH fluorescence, primary screen (AID 622;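 active means fluorescence slope higher than the sample average by over 3 SD, cut at about -0.22 in these data, passing the limit was not always enough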;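 further: slope of raw intensity against log time taken from 70 to 1610 s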); conditions: recombinant KvBeta, 4-cyanobenzaldehyde reduction, at 10 µM, stronger effect = higher value
Sequence of Voltage-gated potassium channel subunit beta-2 (Rattus norvegicus) (P62483 whole entry, looked up): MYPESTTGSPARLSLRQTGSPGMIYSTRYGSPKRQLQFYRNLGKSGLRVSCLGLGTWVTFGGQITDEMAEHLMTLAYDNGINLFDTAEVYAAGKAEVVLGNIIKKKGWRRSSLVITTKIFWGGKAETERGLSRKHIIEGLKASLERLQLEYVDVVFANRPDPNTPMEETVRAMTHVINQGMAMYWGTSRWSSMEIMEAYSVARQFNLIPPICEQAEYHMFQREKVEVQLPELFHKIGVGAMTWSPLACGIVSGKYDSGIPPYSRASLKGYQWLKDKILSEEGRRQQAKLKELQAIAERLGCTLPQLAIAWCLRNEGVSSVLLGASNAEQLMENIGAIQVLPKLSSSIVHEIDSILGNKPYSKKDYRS

[5] = molecular target: Voltage-gated potassium channel subunit beta-2 (Rattus norvegicus) (UniProt P62483); test: enhancers of rat Kvbeta2 NADPH turnover – biochemical, NADPH fluorescence, primary screen (AID 623;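 active means NADPH fluorescence slope more negative than the mean of all samples by about 3 SD, 99.7% confidence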;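 further: fluorescence intensity change per second fitted from 20 to 320 s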); conditions: Recombinant KvBeta, NADPH fluorescence decrease slope, 10 min; at 10 µM; stronger effect = lower value
[6] = molecular target: Alpha-2C adrenergic receptor (Homo sapiens) (UniProt P18825); test: compounds altering alpha2C-coupled GIRK flux – cell-based, HEK293 alpha2C/GIRK1/2, thallium flux, primary screen (AID 624;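 active means fluorescence slope after compound addition differing from the mean of all screened samples at 99.7% confidence, in either direction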;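 further: slope of fluorescence ratio to pre-addition baseline per second over 15 to 24 s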); conditions: thallium flux BTC fluorescence, at 10 µM, actives lie on both sides
Sequence of Alpha-2C adrenergic receptor (Homo sapiens) (P18825 whole entry, looked up): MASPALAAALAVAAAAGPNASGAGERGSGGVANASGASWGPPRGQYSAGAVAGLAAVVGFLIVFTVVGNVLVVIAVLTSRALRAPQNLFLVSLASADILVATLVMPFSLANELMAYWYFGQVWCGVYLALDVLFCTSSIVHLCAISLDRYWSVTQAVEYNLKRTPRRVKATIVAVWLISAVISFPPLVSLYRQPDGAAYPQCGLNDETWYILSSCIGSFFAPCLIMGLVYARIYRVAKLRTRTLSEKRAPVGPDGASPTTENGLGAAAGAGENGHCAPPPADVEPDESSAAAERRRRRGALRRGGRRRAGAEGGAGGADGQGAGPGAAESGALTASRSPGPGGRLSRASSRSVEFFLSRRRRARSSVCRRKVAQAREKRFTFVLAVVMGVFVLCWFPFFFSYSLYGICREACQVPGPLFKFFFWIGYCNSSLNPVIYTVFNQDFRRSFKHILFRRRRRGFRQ

[7] = inhibitors of larval lipid processing in zebrafish, primary screen, whole organism, PED6 fluorescence, gall bladder and intestine (AID 686;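 active means a full or partial loss of lipid-probe fluorescence in the fish gall bladder, intestine or both, judged by eye; inactive means no fluorescence loss, or compound toxic to the fish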;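 further: larvae 5 to 7 days old with five fish per well; signal comes from phospholipase A2 cleavage of quenched PED6 carried via bile; overnight exposure to compound and PED6 before scoring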); conditions: Zebrafish larvae PED6 lipid processing, fluorescence scoring; screened at 20 µM (by protocol)
In short: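 System: live zebrafish larvae aged 5-7 days, whole organism; measure: graded gall bladder and intestinal fluorescence inhibition per well; incubation: overnight exposure; reagent: ingested quenched lipid PED6 at 100 nM; signal: By-eye fluorescence microscopy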

[8] = blockers of RIG-like receptor reporter activation – cell-based, Sendai virus stimulus, luciferase, 10K MLSCN set, TLR/RLR signaling modifier project, primary screen (AID 602276); conditions: HEK293 RL24 IRF3 luciferase reporter, at 10 µM, stronger effect = higher value;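 further: firefly luciferase from ISG56 promoter only with Renilla not read in this screen; 0% = Sendai virus plus DMSO and 100% = medium plus DMSO without virus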
[9] = TLR3 IRF3 reporter activation blockers – cell-based, poly I:C stimulus, luciferase, 10K MLSCN set, primary screen (AID 602277;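 active means inhibition of the reporter signal at or above 50%; inactive means inhibition below 50%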); conditions: HEK293-TLR3 RL24 IRF3 luciferase reporter, at 10 µM, stronger effect = higher value

Row | SMILES | cell count [1] | inhibition [1] | inhibition of aggregation [2] | nuclei count [2] [%] | inhibition [3] | nuclei count [3] [%] | fluorescence slope [4] | NADPH fluorescence slope [5] | slope [6] | outcome [7] | inhibition [8] | inhibition [9]
1 | CCOc1ccccc1N1CC(O)=C(c2nc3ccccc3s2)C1=N | 348 | -0.8% (inactive) | 0.2% (inactive) | 97.7 | -69.5% (inactive) | 92 | -0.291 (inactive) | -3.9e-05 (inactive) | 0.00531 (inactive) | inactive | -19.5% (inactive) | 55.4% (active)
2 | N#CCC(=O)Nc1ncn(Cc2ccccc2Cl)n1 | 273 | -2.5% (inactive) | -6% (inactive) | 87.3 | -51.5% (inactive) | 105 | -0.456 (inactive) | 1.5e-06 (inactive) | 0.00405 (inactive) | inactive | -5.79% (inactive) | 4.42% (inactive)
3 | CCCCN1CN(S(=O)(=O)c2cccs2)c2nc3ccccc3nc21 | 253 | -13% (inactive) | 0.5% (inactive) | 83.1 | 0.2% (inactive) | 91.6 | -0.393 (inactive) | -5.6e-05 (inactive) | 0.00634 (inactive) | inactive | -4.14% (inactive) | -4.36% (inactive)
4 | CCOC(=O)C1CCN(CC(=O)c2c(C)[nH]c3ccccc23)CC1 | 669 | 3.9% (inactive) | -5.8% (inactive) | 99.6 | 11.6% (inactive) | 102 | -0.421 (inactive) | -1.5e-05 (inactive) | 0.00551 (inactive) | inactive | -3.58% (inactive) | 15.2% (inactive)
5 | COc1ccc(-c2nnc(SCc3nnc(-c4ccc(Cl)cc4)o3)n2-c2ccccc2)cc1 | 565 | -13.6% (inactive) | 12.1% (inactive) | 106 | 17.2% (inactive) | 138 | -0.398 (inactive) | -6.2e-05 (inactive) | 0.00535 (inactive) | inactive | -45% (inactive) | -62.8% (inactive)
6 | COCCn1c(Sc2nc(C)cs2)nc2c1c(=O)[nH]c(=O)n2C | 422 | 5% (inactive) | -38.9% (inactive) | 105 | -78.3% (inactive) | 78.1 | -0.475 (inactive) | -1.5e-05 (inactive) | 0.00482 (inactive) | inactive | 17.1% (inactive) | 11.3% (inactive)
7 | O=C(c1ccc2snnc2c1)N1CCOCC1 | 370 | 6.3% (inactive) | -11.2% (inactive) | 107 | -50.1% (inactive) | 117 | -0.371 (inactive) | -4.9e-05 (inactive) | 0.00486 (inactive) | inactive | 10.1% (inactive) | 13.9% (inactive)
8 | CCn1nnnc1SCC(=O)N1c2ccccc2CCc2ccccc21 | 568 | -4.6% (inactive) | 2% (inactive) | 96.3 | -32.7% (inactive) | 117 | -0.377 (inactive) | -5.8e-05 (inactive) | 0.00737 (inactive) | inactive | 1.39% (inactive) | 1.68% (inactive)
9 | COc1ccc(S(=O)(=O)Nc2ccc(Cl)cn2)c(C)c1C | 482 | -29.6% (inactive) | -3.5% (inactive) | 62 | -46.8% (inactive) | 98.5 | -0.387 (inactive) | -4.6e-05 (inactive) | 0.00866 (inactive) | inactive | 11.2% (inactive) | 1.09% (inactive)
10 | O=C(O)c1ccc(S(=O)(=O)Cc2ccccc2)cc1 | 422 | 11.4% (inactive) | 3% (inactive) | 88.3 | -81.2% (inactive) | 113 | -0.421 (inactive) | 7.6e-07 (inactive) | 0.00596 (inactive) | inactive | 16.7% (inactive) | 11.3% (inactive)
11 | COc1cc(C(=O)NCC(=O)OCC(=O)c2ccc[nH]2)cc(OC)c1OC | 383 | -23% (inactive) | 10.7% (inactive) | 101 | -64.2% (inactive) | 107 | -0.458 (inactive) | -4.1e-05 (inactive) | 0.00501 (inactive) | inactive | 13.9% (inactive) | 16.7% (inactive)
12 | Cc1c(Cl)cccc1NC(=O)CCN1CCCCCC1 | 221 | 14.6% (inactive) | -8.7% (inactive) | 90.4 | -108% (inactive) | 143 | -0.414 (inactive) | -3.3e-05 (inactive) | 0.00752 (inactive) | inactive | 13.4% (inactive) | 20.3% (inactive)
13 | O=S(=O)(Nn1cnnc1)c1ccccc1Cl | 647 | 4.3% (inactive) | -12.3% (inactive) | 99 | 45.5% (inactive) | 81.7 | -0.402 (inactive) | -8.6e-06 (inactive) | 0.00434 (inactive) | inactive | -7.35% (inactive) | -10.4% (inactive)
14 | COCCCN1C(=O)C(O)=C(C(C)=O)C1c1ccccn1 (configuration not stated) | 686 | -1.7% (inactive) | -2% (inactive) | 116 | -38.3% (inactive) | 116 | -0.399 (inactive) | -6.2e-05 (inactive) | 0.00486 (inactive) | active; weak signal in gallbladder only | 12.4% (inactive) | 14.4% (inactive)
15 | Cc1nnc(SCc2nnc(-c3ccccc3Br)o2)n1-c1ccccc1 | 730 | 14.5% (inactive) | 38.5% (inactive) | 87.5 | -59.5% (inactive) | 93.8 | -0.455 (inactive) | -4e-05 (inactive) | 0.00597 (inactive) | inactive | 6.33% (inactive) | 8.93% (inactive)
16 | CCc1nnc(NC(=O)CSc2nnc3ncccn23)s1 | 341 | -5.8% (inactive) | -25.9% (inactive) | 132 | -34.8% (inactive) | 102 | -0.437 (inactive) | -9.3e-05 (inactive) | 0.00648 (inactive) | inactive | 18.7% (inactive) | 25.6% (inactive)
17 | O=P(CCNCc1ccco1)(c1ccccc1)c1ccccc1 | 322 | 9.5% (inactive) | -14.2% (inactive) | 107 | 1.5% (inactive) | 112 | -0.382 (inactive) | -2.4e-05 (inactive) | 0.00716 (inactive) | inactive | 139% (active) | 91.3% (active)
18 | Cc1cc(C(F)(F)F)c2c(C)nn(CCc3nn[nH]n3)c2n1 | 863 | 1.1% (inactive) | 11.9% (inactive) | 112 | -20% (inactive) | 117 | -0.368 (inactive) | 1.8e-05 (inactive) | 0.00523 (inactive) | inactive | -11.3% (inactive) | -12.7% (inactive)
19 | O=C(CSc1nc2ccccc2[nH]1)N1CCCCC1 | 433 | 0.5% (inactive) | 16% (inactive) | 102 | 13.2% (inactive) | 99.3 | -0.435 (inactive) | -3.6e-05 (inactive) | 0.00459 (inactive) | inactive | -14.8% (inactive) | -73.7% (inactive)
20 | CCOC(=O)c1c2n(c3ccc(O)cc13)CCCCC2 | 571 | 7.1% (inactive) | -7.5% (inactive) | 107 | -113% (inactive) | 110 | -0.413 (inactive) | -3.4e-05 (inactive) | 0.00489 (inactive) | inactive | -6.81% (inactive) | 1.43% (inactive)
21 | COC(=O)c1ccc2c(=O)n(NC(C)=O)c(=S)[nH]c2c1 | 627 | 8.7% (inactive) | -5% (inactive) | 108 | -73.1% (inactive) | 114 | -0.367 (inactive) | -6.6e-05 (inactive) | 0.00487 (inactive) | inactive | 2.98% (inactive) | -0.555% (inactive)
22 | O=C(Nc1sccc1C(=O)NCc1ccco1)c1cccnc1 | 343 | 2.1% (inactive) | -22.2% (inactive) | 103 | -92.1% (inactive) | 119 | -0.461 (inactive) | -3.3e-05 (inactive) | 0.00445 (inactive) | inactive | 5.47% (inactive) | -21.6% (inactive)
23 | N#Cc1ccc(CSc2nnc(-c3ccccn3)n2-c2ccccc2)cc1 | 363 | 5.8% (inactive) | 10.4% (inactive) | 91.3 | -10.3% (inactive) | 112 | -0.426 (inactive) | -1.1e-05 (inactive) | 0.00569 (inactive) | active; weak signal in gallbladder and intestine | 11.1% (inactive) | 9.06% (inactive)
24 | O=c1c2cnn(-c3ccccc3)c2ncn1/N=C/c1ccncc1 | 476 | -7.8% (inactive) | 3.3% (inactive) | 119 | -71.4% (inactive) | 108 | -0.378 (inactive) | -5.9e-05 (inactive) | 0.00444 (inactive) | inactive | 11.6% (inactive) | 11.3% (inactive)
25 | COc1cccc(NC(=O)c2ccccc2NS(C)(=O)=O)c1 | 328 | -6.5% (inactive) | -12.9% (inactive) | 112 | -133% (inactive) | 149 | -0.418 (inactive) | -3.8e-05 (inactive) | 0.00548 (inactive) | inactive | 18.7% (inactive) | 13.1% (inactive)
26 | COCCNC(=O)C(c1ccc(C)o1)N(Cc1cccs1)C(=O)c1snc(C(N)=O)c1N (configuration not stated) | 387 | 3.5% (inactive) | 6.6% (inactive) | 96.3 | -93.7% (inactive) | 117 | -0.379 (inactive) | -4.3e-05 (inactive) | 0.00484 (inactive) | inactive | -13.8% (inactive) | -11.9% (inactive)
